In data set [1] the target is T1, Hexokinase-3 (Rattus norvegicus) (UniProt P27926).
T1 sequence (whole entry): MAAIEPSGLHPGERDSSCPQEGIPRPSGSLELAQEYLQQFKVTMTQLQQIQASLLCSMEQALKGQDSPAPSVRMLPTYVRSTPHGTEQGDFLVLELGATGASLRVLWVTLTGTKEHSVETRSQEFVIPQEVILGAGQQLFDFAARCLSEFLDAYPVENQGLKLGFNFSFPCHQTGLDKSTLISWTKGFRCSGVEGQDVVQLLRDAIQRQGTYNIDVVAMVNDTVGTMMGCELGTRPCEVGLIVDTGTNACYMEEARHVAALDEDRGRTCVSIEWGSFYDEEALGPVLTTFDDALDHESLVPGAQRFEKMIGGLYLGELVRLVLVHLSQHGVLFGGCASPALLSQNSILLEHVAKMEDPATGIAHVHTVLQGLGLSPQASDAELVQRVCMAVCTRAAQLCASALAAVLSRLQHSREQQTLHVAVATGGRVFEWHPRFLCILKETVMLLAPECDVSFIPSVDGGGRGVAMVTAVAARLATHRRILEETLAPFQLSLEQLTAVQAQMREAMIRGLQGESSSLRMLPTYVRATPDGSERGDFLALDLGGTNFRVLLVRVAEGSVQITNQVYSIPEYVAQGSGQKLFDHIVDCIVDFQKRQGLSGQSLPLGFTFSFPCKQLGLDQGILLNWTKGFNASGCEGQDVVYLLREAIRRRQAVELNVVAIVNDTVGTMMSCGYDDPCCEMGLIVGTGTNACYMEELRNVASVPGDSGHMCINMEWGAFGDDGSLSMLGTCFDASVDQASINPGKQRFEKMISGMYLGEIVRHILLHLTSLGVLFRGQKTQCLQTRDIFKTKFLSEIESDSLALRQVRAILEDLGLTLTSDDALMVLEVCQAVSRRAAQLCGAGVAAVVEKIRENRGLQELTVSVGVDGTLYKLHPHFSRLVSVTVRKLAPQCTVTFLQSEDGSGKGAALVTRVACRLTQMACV
Kind of data set: Evaluated for the inhibition of Hexokinase type III catalyzed reactions at 0.6 mM concentration. Put shortly: (§1)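 Rat HK I, II or III from isoelectric focusing, dialysed with 0.5 mM DTT. PK/LDH-coupled assay in 0.05 M Tris-HCl pH 7.6 with 6.6 mM MgCl2, 10 mM α-D-glucose, 0.45 mM NADH, 0.55 mM PEP and 20 mM KCl. Reactions started with enzyme; rates read from 340 nm absorbance change at 22 °C.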

Data set [2] concerns the target T1, Hexokinase-3 (Rattus norvegicus). Kind of data set: Evaluated for the inhibition of Hexokinase type III catalyzed reactions at 0.3 mM concentration. Put shortly:
as §1

In data set [3] the target is T2, Hexokinase-2 (Rattus norvegicus) (UniProt P27881).
T2 sequence (whole entry): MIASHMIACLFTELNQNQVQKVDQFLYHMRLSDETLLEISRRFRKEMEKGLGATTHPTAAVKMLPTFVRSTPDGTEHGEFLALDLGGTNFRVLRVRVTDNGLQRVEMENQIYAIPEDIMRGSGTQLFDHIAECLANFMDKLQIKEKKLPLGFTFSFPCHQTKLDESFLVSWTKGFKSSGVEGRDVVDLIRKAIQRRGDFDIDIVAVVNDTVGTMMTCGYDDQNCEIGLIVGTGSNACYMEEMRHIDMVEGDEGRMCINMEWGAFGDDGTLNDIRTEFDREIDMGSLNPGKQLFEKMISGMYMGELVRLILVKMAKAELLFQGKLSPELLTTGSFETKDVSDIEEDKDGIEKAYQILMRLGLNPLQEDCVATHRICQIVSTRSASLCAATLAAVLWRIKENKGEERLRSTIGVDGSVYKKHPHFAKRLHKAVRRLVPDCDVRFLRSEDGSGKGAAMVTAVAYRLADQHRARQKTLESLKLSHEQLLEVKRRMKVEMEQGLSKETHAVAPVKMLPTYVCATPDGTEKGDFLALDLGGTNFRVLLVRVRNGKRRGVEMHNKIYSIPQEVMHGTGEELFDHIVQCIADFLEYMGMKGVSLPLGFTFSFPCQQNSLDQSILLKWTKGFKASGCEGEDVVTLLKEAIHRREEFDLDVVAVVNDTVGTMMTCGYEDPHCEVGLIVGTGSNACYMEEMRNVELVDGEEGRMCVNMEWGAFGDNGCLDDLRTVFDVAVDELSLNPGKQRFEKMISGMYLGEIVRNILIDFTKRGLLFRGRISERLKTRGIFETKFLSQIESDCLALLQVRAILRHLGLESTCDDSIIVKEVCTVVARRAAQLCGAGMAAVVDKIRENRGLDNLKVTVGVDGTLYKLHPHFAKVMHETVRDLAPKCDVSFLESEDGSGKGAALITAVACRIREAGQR
Kind of data set: Evaluated for the inhibition of Hexokinase, type II catalyzed reactions at 0.6 mM concentration. The gist of the method:
as §1

A short description of data set [4]: Evaluated for the inhibition constant Ki against hexokinase in yeast. Also noted: species or system Saccharomyces cerevisiae. The gist of the method: (§2)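 Yeast HK or rat HK II (isoelectric focusing, dialysed with 0.5 mM DTT). PK/LDH-coupled assay in 0.05 M Tris-HCl pH 7.6 with 6.6 mM MgCl2, 10 mM glucose, 0.45 mM NADH, 0.55 mM PEP, 20 mM KCl. NADH loss followed at 340 nm, 22 °C. Variable MgATP at 0.6–4.0 × KM. Inhibitors given as equimolar Mg complexes.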

In data set [5] the target is T2, Hexokinase-2 (Rattus norvegicus). Description: Evaluated for the inhibition of Hexokinase, type II catalyzed reactions at 0.3 mM concentration. The gist of the method:
as §1

The target in data set [6] is T3, Hexokinase-1 (Rattus norvegicus) (UniProt P05708).
T3 sequence (whole entry): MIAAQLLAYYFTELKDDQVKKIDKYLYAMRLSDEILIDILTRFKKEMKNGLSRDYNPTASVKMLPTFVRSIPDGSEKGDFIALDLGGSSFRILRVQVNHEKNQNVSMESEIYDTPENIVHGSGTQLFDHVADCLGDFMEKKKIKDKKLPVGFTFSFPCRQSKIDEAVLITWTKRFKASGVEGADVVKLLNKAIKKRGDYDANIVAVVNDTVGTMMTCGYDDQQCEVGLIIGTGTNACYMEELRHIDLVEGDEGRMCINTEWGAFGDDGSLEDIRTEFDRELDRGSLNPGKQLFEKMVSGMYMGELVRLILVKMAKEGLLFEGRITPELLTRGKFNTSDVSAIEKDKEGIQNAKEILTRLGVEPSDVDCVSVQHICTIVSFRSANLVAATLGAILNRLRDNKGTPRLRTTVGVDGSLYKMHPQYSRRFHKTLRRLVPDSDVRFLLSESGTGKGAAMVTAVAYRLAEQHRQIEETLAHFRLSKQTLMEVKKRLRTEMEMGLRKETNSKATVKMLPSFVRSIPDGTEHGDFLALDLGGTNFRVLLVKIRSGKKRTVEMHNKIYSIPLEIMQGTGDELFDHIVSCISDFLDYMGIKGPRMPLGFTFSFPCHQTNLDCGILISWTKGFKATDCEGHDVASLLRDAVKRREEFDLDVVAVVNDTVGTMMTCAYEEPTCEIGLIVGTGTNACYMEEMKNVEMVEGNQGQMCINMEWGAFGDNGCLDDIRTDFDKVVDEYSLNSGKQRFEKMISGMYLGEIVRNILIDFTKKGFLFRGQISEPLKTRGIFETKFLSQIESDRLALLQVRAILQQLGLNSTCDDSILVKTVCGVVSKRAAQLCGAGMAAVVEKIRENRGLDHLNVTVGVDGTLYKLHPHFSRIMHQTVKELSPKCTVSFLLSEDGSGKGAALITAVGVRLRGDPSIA
Description: Evaluated for the inhibition of Hexokinase, type I -catalyzed reactions at 0.3 mM concentration. Put shortly:
as §1

Data set [7] concerns the target T3, Hexokinase-1 (Rattus norvegicus). Description: Evaluated for the inhibition of Hexokinase, type I -catalyzed reactions at 0.6 mM concentration. The gist of the method:
as §1

Data set [8] addresses T2, Hexokinase-2 (Rattus norvegicus). Description: Evaluated for the inhibition of Hexokinase, type II catalyzed reactionsI at 0.3 mM concentration. Put shortly: as §1
For the next data set, the target named is T4, Hexokinase-2 (Rattus norvegicus, UniProt P27881).
T4 sequence (P27881 whole entry): T2 sequence (whole entry)
Kind of data set: Evaluated for the inhibition constant Ki against Hexokinase, type II. The gist of the method:
as §2

Data set [9] concerns the target T3, Hexokinase-1 (Rattus norvegicus). Description: Evaluated for the inhibition of Hexokinase, type I -catalyzed reactionsI at 0.6 mM concentration. Put shortly: as §1
Substrate in data set [10]: Nc1ncnc2c1ncn2[C@@H]1O[C@H](COP(=O)(O)OP(=O)(O)OP(=O)(O)O)[C@@H](O)[C@H]1O
Substrate in data set [11]: Nc1ncnc2c1ncn2[C@@H]1O[C@H](COP(=O)(O)OP(=O)(O)OP(=O)(O)O)[C@@H](O)[C@H]1O
This is another data set of the same source.

Substrate in data set [12]: Cc1cn([C@H]2C[C@H](O)[C@@H](CO)O2)c(=O)[nH]c1=O
Substrate in data set [13]: Nc1ncnc2c1ncn2[C@@H]1O[C@H](COP(=O)(O)OP(=O)(O)OP(=O)(O)O)[C@@H](O)[C@H]1O
This is another data set of the same source.

Substrate in data set [14]: Cc1cn([C@H]2C[C@H](O)[C@@H](CO)O2)c(=O)[nH]c1=O
The source holds these as a separate data set.

A word on the inhibition: it is the percentage by which the read-out fell short of the control. Read a high inhibition as a strong effect. As usually defined, the Ki is a dissociation constant, usually derived from enzyme kinetics or from competition with a known ligand. The low end stands for tighter binding, the high end for weaker binding. As to `Nc1ncnc2c1ncn2C1O[C@H](COP(=O)(O)OP(=O)(O)OP(=O)(O)OP(=O)(O)OC[C@@H]2O[C@@H](O)[C@@H](O)[C@H](O)[C@H]2O)[C@@H](O)[C@H]1O` (stereo partly specified), the inhibition is 8.7% in data set [1]; 6.5% in data set [2]; 30% in data set [3]; 28% in data set [5]; 4.7% in data set [6]; 8% in data set [7]. This molecule gave a Ki in data set [4] of 3.5 mM.
A word on the Km: it is the concentration of substrate that gives half-maximal velocity. `Nc1ncnc2c1ncn2[C@@H]1O[C@H](COP(=O)(O)OP(=O)(O)OP(=O)(O)O)[C@@H](O)[C@H]1O`: the Michaelis constant (Km) in the data set on Saccharomyces cerevisiae is 210 µM.
Consider `Nc1ncnc2c1ncn2C1O[C@H](COP(=O)(O)OP(=O)(O)OP(=O)(O)OC[C@@H]2O[C@@H](O)[C@@H](O)[C@H](O)[C@H]2O)[C@@H](O)[C@H]1O` (stereo partly specified), for which the inhibition in data set [8] turned out to be 4.4%; in data set [1], 6.2%; in data set [2], 3.1%; in data set [3] it was 10.1%; in data set [6] it was 9.3%; in [9], 5.6%. The Ki was 1.4 mM in [4] and 2.2 mM at Hexokinase-2.

B1: Hexokinase-2 (Rattus norvegicus), P27881 (protein)
chain: T2 sequence (whole entry)
In the case of B1, the Km in data set [10] amounted to 710 µM.

B2: Thymidine kinase, cytosolic (Rattus norvegicus), P27158 (protein)
chain: MSYINLPTVLPISPSKTRGQIQVILGPMFSGKSTELMRRVRRFQIAQYKCLVIKYAKDTRYSNSFSTHDRNTMDALPACMLKDVAQEALGVAVIGIDEGQFFPDIVDFCETMANTGKTVIV
Consider B2, for which the Michaelis constant (Km) was determined as 180 µM in data set [11], 1.6 µM in data set [12], 190 µM in data set [13] and 8 µM in [14].
